SIRT5 inh – sirtuin-5 (human) deacylase inhibition; hit rate 1.1% among 330,000; Purified SirT5, succinyl-peptide AMC, trypsin-coupled fluorescence; Q9NXA8; inhibition, % at 15 µM; in the data active = inhibition above about 15%; inconclusive = no clear call, values can overlap the other calls
Target sequence (Q9NXA8 whole entry, looked up): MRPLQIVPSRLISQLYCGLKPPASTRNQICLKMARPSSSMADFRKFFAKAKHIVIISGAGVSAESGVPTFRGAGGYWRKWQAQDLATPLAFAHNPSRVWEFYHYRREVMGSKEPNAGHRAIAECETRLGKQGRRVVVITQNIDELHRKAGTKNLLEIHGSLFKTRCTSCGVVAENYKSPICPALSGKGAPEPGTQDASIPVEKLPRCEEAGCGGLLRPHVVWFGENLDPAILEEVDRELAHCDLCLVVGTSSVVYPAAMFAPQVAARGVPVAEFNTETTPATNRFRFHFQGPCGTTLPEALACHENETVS
CAL PDZ FP-1 – CAL PDZ (human) peptide binding inhibition; Q9HD26; purified CAL PDZ, TMR-peptide fluorescence polarization, 1 h; inhibition, % at 24.9 µM; hit rate 0.92% among 300,000; AID 602252;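 active = mean inhibition of at least 30% with at least half of replicates also reaching 30%; inconclusive = no clear call, values can overlap the other calls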;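 also: 0% = DMSO neutral control and 100% = excess unlabeled competitor peptide PRC23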
S100A4 inh HTS – inhibitors of human S100A4 binding to myosin IIA peptide; P26447; S100A4/TAMRA-MyoIIA peptide fluorescence polarization; inhibition, % at 10.7 µM; hit rate 0.14% among 360,000; AID 652163;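 active = mean inhibition of at least 70% across replicates, with every replicate also reaching that level; inconclusive = mean inhibition reaches 70% but some replicates fall short; inactive = mean inhibition below 70%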
Target sequence (P26447 whole entry, looked up): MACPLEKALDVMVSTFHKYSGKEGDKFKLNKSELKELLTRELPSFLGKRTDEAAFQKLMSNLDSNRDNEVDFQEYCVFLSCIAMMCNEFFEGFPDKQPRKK
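Assay system: human S100A4 monomer with TAMRA-labelled myosin IIA peptide / Buffer or medium: Calcium-containing HEPES buffer, pH 7.2 / Reagent: TAMRA-labelled myosin IIA heavy-chain peptide probe, 5 nM / Compound: one dose per compound / Timing: polarization read 5 min after assay mix addition, stable 5–60 min / Benchmarks: neutral control DMSO, positive control TFP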
ERAP1 HTS inh – inhibitors of human ERAP1 aminopeptidase; Q9NZ08; recombinant ERAP1, Leu-AMC fluorescence, 60 min; inhibition, % at 10.7 µM; hit rate 0.15% among 340,000;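 active = mean replicate inhibition of at least 30%, or all replicates individually reaching that 30% level; inactive = mean below 30% and not every replicate reaching it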;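 also: 0% = neutral control wells and 100% = L-leucinethiol positive control wells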
CAL PDZ FP-2 – inhibitors of human CAL PDZ peptide binding. hit rate 0.02% among 330,000. inhibition, % at 20 µM. purified CAL PDZ, TMR-peptide fluorescence polarization, 1 h. Q9HD26. AID 504414;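 active = highest replicate inhibition of at least 40%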;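 also: plate controls were DMSO neutral control wells for no effect and unlabeled competitor peptide control wells for full effect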
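Read-out basis: mP drop reported as inhibition | Assay system: Tagged CAL PDZ protein CerCALP, purified | Benchmarks: Unlabelled peptide for full inhibition, DMSO wells as neutral | Schedule: 1 h incubation at room temperature before polarization reading | Buffer or medium: Sodium phosphate/NaCl buffer pH 7.4 with TCEP, IgG, Thesit | Doses: Single point, 20 µM | Measured by: Fluorescence polarization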
DENV2 CPE rescue – DENV2-induced cell death inhibition; DENV2-infected cells, cytopathic effect rescue, plate reader; CPE inhibition, % at 9.99 µM; hit rate 1.7% among 350,000; AID 651640; in the data active = CPE inhibition above about 20%, passing the limit was not always enough; inconclusive = no clear call, values can overlap the other calls; tested in BHK-21 cells;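 also: 0% = median of neutral control wells and 100% = median of positive control wells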
* hit, by the source's call; u = inconclusive; x = no result given; ! = a repeat was not active. Sampled rows, rich in hits. Any-hit rate of the full collection: about 2.9%.

SMILES	SIRT5 inh	CAL PDZ FP-1	S100A4 inh HTS	ERAP1 HTS inh	CAL PDZ FP-2	DENV2 CPE rescue
CCN1CC2=C(OC(N)=C(C#N)C2c2ccccc2)/C(=C\c2ccccc2)C1 (centres undefined)	x	-2	x	x	x	x
C[C@@H]1CCCCO[C@@H](CN(C)S(=O)(=O)c2cn(C)cn2)[C@@H](C)CN([C@H](C)CO)C(=O)c2cc(NS(=O)(=O)c3ccc(Cl)cc3)ccc2O1	2	x	103*	-7	x	37*
COc1ccc(CN(C)C[C@H]2OCCCC[C@H](C)Oc3ccc(NS(=O)(=O)c4ccc(OC)cc4)cc3C(=O)N([C@@H](C)CO)C[C@@H]2C)cc1	x	x	x	x	x	-9
CCCS(=O)(=O)N1CCN(C2Cc3ccccc3C2)CC1	17*	1	-6	-2	-2	0
O=C(CSc1ccc(-c2cccnc2)nn1)Nc1ccc(Br)cc1	-3	1	4	-7	0	30*
C[C@@H]1CCCCO[C@H](CN(C)Cc2ccc(Cl)c(Cl)c2)[C@@H](C)CN([C@H](C)CO)C(=O)c2cc(NS(=O)(=O)c3ccccc3)ccc2O1	0	x	-3	-3	x	32*
COc1ccc(CN(C)C[C@H]2OCCCC[C@@H](C)Oc3ccc(NC(=O)Nc4ccc(C(F)(F)F)cc4)cc3C(=O)N([C@@H](C)CO)C[C@H]2C)cc1	9	x	-8	-1	x	1
CC(C)N(Cc1cnn(C)c1)C(=O)c1ccc(OC2CCN(Cc3ccccn3)CC2)cc1	17*	-2	-2	-5	-2	1
CCNC(=O)C[C@H]1CC[C@H]2[C@@H](COc3ccc(NC(=O)Nc4ccccc4Cl)cc3C(=O)N2C)O1	-3	x	0	-1	x	u
CC(C)NC(=O)N(C)C[C@@H]1Oc2ccc(NS(=O)(=O)c3cccs3)cc2CC(=O)N([C@@H](C)CO)C[C@@H]1C	-1	x	-4	3	x	22*
Cc1ccc(N2CC(=O)Nc3c(sc4nc(C)cc(C)c34)C2=O)cc1	-2	x	-8	-3	0	-3
O=C(NCCCN1CCOCC1)c1ccc2c(c1)N(Cc1ccccc1)C(=O)c1ccccc1S2=O (centres undefined)	2	6	7	0	-2	-1
COc1ccc(CCNC(=O)c2cc3c(F)cccc3s2)cc1OC	-4	70*	-8	-3	-2	1
COCC(=O)Nc1ccc2c(c1)[C@@H]1C[C@H](CC(=O)N3CCc4ccccc4C3)O[C@@H](CO)[C@@H]1O2	0	x	3	-4	x	3
O=C(OCC(=O)N1CCC(Cc2ccccc2)CC1)c1ccc(O)cc1	3	x	2	8	x	u
C[C@@H]1CN([C@H](C)CO)C(=O)Cc2cc(NC(=O)NC3CCCCC3)ccc2O[C@H]1CN(C)C(=O)Nc1ccc2c(c1)OCO2	7	x	9	3	x	0
COc1ccc(NC2CCCN(C(=O)c3csc(C(C)C)n3)C2)cc1 (centres undefined)	-6	93*	-1	-1	1	1
COc1ccccc1N(CC(=O)Nc1cc(S(=O)(=O)N(C)C)ccc1C)S(=O)(=O)c1cccs1	-7	68*	2	1	7	7
CCCCCCCCN1C(=O)[C@H](CC(=O)NCC2CCCCC2)C[C@@]2(C(=O)OCC)CCCC=C12	0	x	-1	x	x	-6
CSCCC(NS(=O)(=O)c1ccccc1F)C(=O)NNC(=O)c1csc(N2CCOCC2)n1 (centres undefined)	17*	x	0	3	-1	-4
C[C@H]1CN([C@@H](C)CO)C(=O)Cc2cc(NC(=O)CCN3CCOCC3)ccc2O[C@H]1CN(C)Cc1ccccc1	3	x	6	-1	x	-8
Cc1nc(SCCC(=O)O)c2cc(-c3ccccc3)sc2n1	2	55*	-2	-6	-2	14
COc1ccc2c3c([nH]c2c1)[C@@H](CO)N(C(=O)Nc1ccc(F)cc1)CC31CCN(C(=O)c2ccccn2)CC1	-1	x	1	3	x	4
CC=Cc1ccc2n(c1=O)C[C@@H]1[C@@H](CO)[C@H](C(=O)NCc3ccc4c(c3)OCO4)[C@H]2N1C(C)=O (mixture of isomers)	5	x	125*	-4	x	-5
CSc1ccc(/C=N/N(C)S(=O)(=O)c2ccc(C)cc2)cc1	-2	-1	-1	-3	1	17
C/C=C/c1ccccc1[C@H]1[C@@H](C#N)N(S(=O)(=O)c2cccc(F)c2)[C@H]1CO	4	x	-3	-1	x	-6

Compound activity deposited in PubChem by Broad Institute.
